# Assay results: article PMC10432884 (Clinical and Translational Science, 2023)
# Read-outs that look alike come from different tables or passages of the source.
# Assays:
# [1] = SAD phase pharmacokinetics; assay type: in vivo, human; conditions: for AUC(0-t) / Tmax / AUC(0-inf) / Cmax / half-life: human, plasma, oral; for AUC(0-t): AUClast; for AUC(0-inf): AUCinf; for Cmax: C max
# Summary of the method: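 Single oral doses of 0.3–50 mg after ≥10 h fast. Plasma (K-EDTA) was sampled predose and […]; urine was collected for 48 h. Assay was validated LC-MS/MS (plasma LLOQ 1.00 ng/mL; below-LLOQ set to 0). AUClast, Cmax and Tmax were derived at all doses; AUCinf, clearance and t1/2 from 10 mg upward. Urinary excretion and renal clearance were also derived. Steady-state time was estimated from these SAD data.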
# healthy subjects [2] = assay: SAD phase blood pressure; assay type: in vivo, human; conditions: for Mean SBP, LSMs difference from placebo: over 48 h
# healthy subjects [3] = assay: MAD phase blood pressure; assay type: in vivo, human
# Summary of the method: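 Double-blind MAD phase: four cohorts of 10 healthy subjects, randomized 4:1 to oral tablet (2, 5, 10, 15 mg) or placebo q.d. for 14 days after ≥10 h fast. BP and pulse were recorded predose daily and at 1, 2, 4, 6, 12 h on days 1, 2 and 14. Orthostatic BP was taken 24 and 48 h after the last dose. ANCOVA (treatment, time, treatment×time; random subject; predose covariate) gave LSM differences versus placebo with 95% CI.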
# healthy subjects [4] = assay: SAD phase CNS test battery; assay type: in vivo, human
# [5] = Plasma protein binding, equilibrium dialysis; assay type: in vitro ADME, human; conditions: assumed from protein binding
# Summary of the method: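 In vitro equilibrium dialysis of test compound at 1 and 10 μM in human plasma (also mouse, rat, dog and monkey). Mean percentage bound was determined. The free fraction was used to correct CSF/plasma concentration ratios.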
# [6] = First-in-human trial, all phases: overall pharmacokinetics; assay type: in vivo
# healthy subjects [7] = tested on: healthy subjects
# [8] = dogs, preclinical experiments, cited from earlier work
# [9] = monkeys, preclinical experiments, cited from earlier work
# rodents = conditions: treated rodents; cited from earlier work
# [10] = both, 10 mg, GeoMean, SAD 10 mg
# [11] = SAD pooled zagociguat group (n = 42)
compound,measurement,setting,value
"Fc1ccccc1Cc1nc(-c2nc(C(F)(F)F)n[nH]2)cn2ccnc12 [zagociguat, 8‐(2‐fluorobenzyl)‐6‐(3‐(trifluoromethyl)‐1H‐1,2,4‐triazol‐5‐yl)imidazo[1,2‐a]pyrazine]",Dose level from which detectable in urine,[1]; SAD,10 mg
same,AUC(0-t),"[1]; both, 3 mg, GeoMean, SAD 3 mg",11.4 µg·h/mL
same,AUC(0-t),"[1]; both, 3 mg, Median, SAD 3 mg",11.2 µg·h/mL
same,Tmax,"[1]; both, 3 mg, T max, Median, SAD 3 mg",2.1 h
same,AUC(0-inf),[1]; [10],92.3 µg·h/mL
same,AUC(0-inf),"[1]; both, 10 mg, Median, SAD 10 mg",95 µg·h/mL
same,AUC(0-t),[1]; [10],57.6 µg·h/mL
same,AUC(0-t),"[1]; both, 10 mg, Median, SAD 10 mg",57.9 µg·h/mL
same,Cmax,[1]; [10],1190 ng/mL
same,Cmax,"[1]; both, 10 mg, Median, SAD 10 mg",1290 ng/mL
same,Tmax,"[1]; both, 10 mg, T max, Median, SAD 10 mg",3.5 h
same,half-life,"[1]; both, 10 mg, t 1/2, GeoMean, SAD 10 mg",63.4 h
same,half-life,"[1]; both, 10 mg, t 1/2, Median, SAD 10 mg",64.8 h
same,Cmax,"[1]; both, 20 mg, GeoMean, SAD 20 mg",2190 ng/mL
same,AUC(0-t),"[1]; 0.3 mg, GeoMean, SAD 0.3 mg",1.06 µg·h/mL
same,AUC(0-t),"[1]; 0.3 mg, Median, SAD 0.3 mg",1.09 µg·h/mL
same,Cmax,"[1]; 0.3 mg, GeoMean, SAD 0.3 mg",40 ng/mL
same,Cmax,"[1]; 0.3 mg, Median, SAD 0.3 mg",40.5 ng/mL
same,Tmax,"[1]; 0.3 mg, T max, Median, SAD 0.3 mg",0.8 h
same,AUC(0-t),"[1]; 1 mg, GeoMean, SAD 1 mg",4.34 µg·h/mL
same,AUC(0-t),"[1]; 1 mg, Median, SAD 1 mg",4.46 µg·h/mL
same,Cmax,"[1]; 1 mg, GeoMean, SAD 1 mg",142 ng/mL
same,Cmax,"[1]; 1 mg, Median, SAD 1 mg",150 ng/mL
same,Tmax,"[1]; 1 mg, T max, Median, SAD 1 mg",1 h
same,Cmax,"[1]; 3 mg, GeoMean, SAD 3 mg",373 ng/mL
same,Cmax,"[1]; 3 mg, Median, SAD 3 mg",372 ng/mL
same,AUC(0-inf),"[1]; 20 mg, GeoMean, SAD 20 mg",194 µg·h/mL
same,AUC(0-inf),"[1]; 20 mg, Median, SAD 20 mg",180 µg·h/mL
same,AUC(0-t),"[1]; 20 mg, GeoMean, SAD 20 mg",167 µg·h/mL
same,AUC(0-t),"[1]; 20 mg, Median, SAD 20 mg",158 µg·h/mL
same,Cmax,"[1]; 20 mg, Median, SAD 20 mg",2260 ng/mL
same,Tmax,"[1]; 20 mg, T max, Median, SAD 20 mg",4 h
same,half-life,"[1]; 20 mg, t 1/2, GeoMean, SAD 20 mg",67.1 h
same,half-life,"[1]; 20 mg, t 1/2, Median, SAD 20 mg",68 h
same,AUC(0-inf),"[1]; 30 mg, GeoMean, SAD 30 mg",272 µg·h/mL
same,AUC(0-inf),"[1]; 30 mg, Median, SAD 30 mg",288 µg·h/mL
same,AUC(0-t),"[1]; 30 mg, GeoMean, SAD 30 mg",251 µg·h/mL
same,AUC(0-t),"[1]; 30 mg, Median, SAD 30 mg",273 µg·h/mL
same,Cmax,"[1]; 30 mg, GeoMean, SAD 30 mg",3370 ng/mL
same,Cmax,"[1]; 30 mg, Median, SAD 30 mg",3650 ng/mL
same,Tmax,"[1]; 30 mg, T max, Median, SAD 30 mg",4.5 h
same,half-life,"[1]; 30 mg, t 1/2, GeoMean, SAD 30 mg",65.7 h
same,half-life,"[1]; 30 mg, t 1/2, Median, SAD 30 mg",62.2 h
same,AUC(0-inf),"[1]; 50 mg, GeoMean, SAD 50 mg",478 µg·h/mL
same,AUC(0-inf),"[1]; 50 mg, Median, SAD 50 mg",471 µg·h/mL
same,AUC(0-t),"[1]; 50 mg, GeoMean, SAD 50 mg",425 µg·h/mL
same,AUC(0-t),"[1]; 50 mg, Median, SAD 50 mg",427 µg·h/mL
same,Cmax,"[1]; 50 mg, GeoMean, SAD 50 mg",5730 ng/mL
same,Cmax,"[1]; 50 mg, Median, SAD 50 mg",5820 ng/mL
same,Tmax,"[1]; 50 mg, T max, Median, SAD 50 mg",5 h
same,half-life,"[1]; 50 mg, t 1/2, GeoMean, SAD 50 mg",57 h
same,half-life,"[1]; 50 mg, t 1/2, Median, SAD 50 mg",57.3 h
same,half-life,"[1]; Mean t 1/2, range, single administrations of 10–50 mg",57 to 68 h
same,Tmax,"[1]; Median T max, range, SAD doses of 0.3–3 mg",0.5 to 2.1 h
same,Tmax,"[1]; Median T max, range, SAD doses of 10–50 mg",3.5 to 5 h
same,Estimated time to steady-state,[1]; preliminary PK data from the SAD phase,11 days
same,"Mean SBP, LSMs difference from placebo","healthy subjects [2]; SAD 3 mg, 95% CI: −9.8, −0.1, p = 0.047",−4.9 mmHg
same,"Mean SBP, LSMs difference from placebo","healthy subjects [2]; SAD 50 mg, 95% CI: −10.0, −0.5, p = 0.032",−5.2 mmHg
same,DBP change,healthy subjects [2]; SAD all dose groups,no decreases
same,SBP change,"healthy subjects [2]; SAD other dose groups (1, 10, 20, 30 mg)",No decreases
same,"Mean DBP, LSMs difference from placebo","healthy subjects [3]; MAD 2 mg q.d., over 14 days, 95% CI: −10.9, −1.3, p = 0.015",−6.1 mmHg
same,"Mean SBP, LSMs difference from placebo","healthy subjects [3]; MAD 2 mg q.d., over 14 days, 95% CI: −11.6, −0.6, p = 0.032",−6.1 mmHg
same,"DBP, maximum difference from placebo","healthy subjects [3]; MAD 5 mg q.d., day 14, 95% CI: −13.0, −2.0, p = 0.009",−7.5 mmHg
same,"Mean DBP, LSMs difference from placebo","healthy subjects [3]; MAD 5 mg q.d., over 14 days, 95% CI: −11.0, −1.4, p = 0.014",−6.2 mmHg
same,SBP or DBP change,healthy subjects [3]; MAD 10 and 15 mg groups,No decreases
same,Reduction in mean diastolic blood pressure,healthy subjects [3]; maximum over dose groups,up to 7.5 mmHg
same,Reduction in mean systolic blood pressure,healthy subjects [3]; maximum over dose groups,up to 6.1 mmHg
same,"pEEG and CNS tests, differences between placebo and zagociguat groups",healthy subjects [4],No dose‐dependent or consistent statistically significant differences
same,"Free zagociguat concentration in human plasma, of total concentration",[5],1.11%
same,half-life,"[6]; human, plasma, oral",52.8 to 67.1 h
same,Exposure vs dose,[6]; single and multiple escalating doses,increased in a dose‐proportional manner
same,Subjects discontinued from study drug due to ≥1 TEAE,healthy subjects [7]; SAD 0.3 mg (n = 6),0 n
same,Subjects with ≥1 SAE,healthy subjects [7]; SAD 0.3 mg (n = 6),0 n
same,Subjects with ≥1 TEAE,healthy subjects [7]; SAD 0.3 mg (n = 6),2 (33.3%) n (%)
same,Subjects with ≥1 study drug related TEAE,healthy subjects [7]; SAD 0.3 mg (n = 6),2 n
same,TEAEs,healthy subjects [7]; SAD 0.3 mg (n = 6),5 n
same,Subjects discontinued from study drug due to ≥1 TEAE,healthy subjects [7]; SAD 1 mg (n = 6),0 n
same,Subjects with ≥1 SAE,healthy subjects [7]; SAD 1 mg (n = 6),0 n
same,Subjects with ≥1 TEAE,healthy subjects [7]; SAD 1 mg (n = 6),2 (33.3%) n (%)
same,Subjects with ≥1 study drug related TEAE,healthy subjects [7]; SAD 1 mg (n = 6),1 n
same,TEAEs,healthy subjects [7]; SAD 1 mg (n = 6),5 n
same,Orthostatic hypotension TEAE,healthy subjects [7]; SAD 3 mg,One
same,Subjects discontinued from study drug due to ≥1 TEAE,healthy subjects [7]; SAD 3 mg (n = 6),0 n
same,Subjects with ≥1 SAE,healthy subjects [7]; SAD 3 mg (n = 6),0 n
same,Subjects with ≥1 TEAE,healthy subjects [7]; SAD 3 mg (n = 6),3 (50.0%) n (%)
same,Subjects with ≥1 study drug related TEAE,healthy subjects [7]; SAD 3 mg (n = 6),2 n
same,TEAEs,healthy subjects [7]; SAD 3 mg (n = 6),7 n
same,Subjects discontinued from study drug due to ≥1 TEAE,healthy subjects [7]; SAD 10 mg (n = 6),0 n
same,Subjects with ≥1 SAE,healthy subjects [7]; SAD 10 mg (n = 6),0 n
same,Subjects with ≥1 TEAE,healthy subjects [7]; SAD 10 mg (n = 6),2 (33.3%) n (%)
same,Subjects with ≥1 study drug related TEAE,healthy subjects [7]; SAD 10 mg (n = 6),2 n
same,TEAEs,healthy subjects [7]; SAD 10 mg (n = 6),7 n
same,Subjects discontinued from study drug due to ≥1 TEAE,healthy subjects [7]; SAD 20 mg (n = 6),0 n
same,Subjects with ≥1 SAE,healthy subjects [7]; SAD 20 mg (n = 6),0 n
same,Subjects with ≥1 TEAE,healthy subjects [7]; SAD 20 mg (n = 6),3 (50.0%) n (%)
same,Subjects with ≥1 study drug related TEAE,healthy subjects [7]; SAD 20 mg (n = 6),2 n
same,TEAEs,healthy subjects [7]; SAD 20 mg (n = 6),5 n
same,Subjects discontinued from study drug due to ≥1 TEAE,healthy subjects [7]; SAD 30 mg (n = 6),0 n
same,Subjects with ≥1 SAE,healthy subjects [7]; SAD 30 mg (n = 6),0 n
same,Subjects with ≥1 TEAE,healthy subjects [7]; SAD 30 mg (n = 6),5 (83.3%) n (%)
same,Subjects with ≥1 study drug related TEAE,healthy subjects [7]; SAD 30 mg (n = 6),5 n
same,TEAEs,healthy subjects [7]; SAD 30 mg (n = 6),13 n
same,Subjects with gastrointestinal (GI)-related TEAEs,healthy subjects [7]; SAD 50 mg (4/6 subjects),66.7%
same,Subjects discontinued from study drug due to ≥1 TEAE,healthy subjects [7]; SAD 50 mg (n = 6),0 n
same,Subjects with ≥1 SAE,healthy subjects [7]; SAD 50 mg (n = 6),0 n
same,Subjects with ≥1 TEAE,healthy subjects [7]; SAD 50 mg (n = 6),5 (83.3%) n (%)
same,Subjects with ≥1 study drug related TEAE,healthy subjects [7]; SAD 50 mg (n = 6),3 n
same,TEAEs,healthy subjects [7]; SAD 50 mg (n = 6),15 n
same,Subjects with gastrointestinal (GI)-related TEAEs,healthy subjects [7]; SAD all cohorts except 50 mg (1/6 subjects each),16.7%
same,Subjects with at least one dizziness TEAE,"healthy subjects [7]; SAD all zagociguat-treated subjects (8 of 42), none on placebo",19.0%
same,Subjects discontinued from study drug due to ≥1 TEAE,healthy subjects [7]; [11],0 n
same,Subjects with ≥1 SAE,healthy subjects [7]; [11],0 n
same,Subjects with ≥1 TEAE,healthy subjects [7]; [11],22 (52.4%) n (%)
same,Subjects with ≥1 study drug related TEAE,healthy subjects [7]; [11],17 n
same,TEAEs,healthy subjects [7]; [11],57 n
same,Tolerability,healthy subjects [7]; single doses up to 50 mg,well‐tolerated with no safety signals
same,CSF/free plasma ratio,[8]; 1 h after oral 1 mg/kg,0.45
same,CSF/free plasma ratio,[8]; 2 h after oral 1 mg/kg,0.32
same,CSF/free plasma ratio,[8]; 4 h after oral 1 mg/kg,0.3
same,CSF/free plasma ratio,[8]; 8 h after oral 1 mg/kg,0.28
same,Geometric mean CSF/free plasma ratio,[9]; intravenous administration,0.57
same,Geometric mean CSF/free plasma ratio,[9]; oral administration,0.48
same,cGMP concentrations in CSF,rodents,increases in cGMP concentrations
